This is a sample that favours compounds with a hit; in the whole collection about 5.1% have one here.
STAT3 act: increases IL-6 driven STAT3 reporter signal. activation (% of control), % at 5.6 µM. 190,000 tested, 0.91% active. AID 871. U3A cells, IL-6 STAT3-luciferase reporter, luminescence; 100% = signal with IL-6 EC80 alone;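 active = activation above the screen-wide mean of compound activation plus 3 SD, cut at about 130% in these data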;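 also: 0% = background luminescence of wells with medium and substrate only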
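Material: STAT1-lacking human U3A cells, STAT3 luciferase reporter | Benchmarks: IL-6-only wells as 100% reference | Probe or stimulus: IL-6 (33 ng/mL) | Timing: Compound 1 h, then IL-6 6 h at 37 °C | Detection: Luminescence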
NF-kB expr up: compounds increasing NF-kB expression in human neuronal cells | fold change at 12.5 µM | 190,000 tested, 1.6% active | NF-kB reporter expression; hits give high values; in the data active = fold change above about 3.3
STAT1 inh: reduces IFN-gamma driven STAT1 reporter signal; inhibition, % at 5.5 µM; AID 920; NIH 3T3 STAT1-luciferase reporter, luminescence; 200,000 tested, 0.35% active;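 active = inhibition above a set limit, the mean inhibition across all tested compounds plus 3 SD, cut at about 34% in these data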;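 also: 0% = IFN-gamma with DMSO and 100% = IFN-gamma with 300 µM nifuroxazide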
STAT3 inh: STAT3 signaling inhibition. U3A cells, IL-6 STAT3-luciferase reporter, luminescence; host cell line lacks STAT1. inhibition, % at 5.5 µM. 190,000 tested, 0.89% active;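 active = inhibition above the mean inhibition across all screened compounds plus 3 SD, cut at about 44% in these data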;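 also: 0% = DMSO only wells and 100% = 100 µM nifuroxazide control wells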
APP 5'UTR act: activates APP 5'UTR luciferase reporter | SH-SY5Y APP 5'UTR luciferase reporter, luminescence; zero percent = DMSO vehicle wells | activation, % at 2 µM | 190,000 tested, 1% active | AID 1276;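 active = activation above a set limit, based on mean plus 3 SD of controls, cut at about 140% in these data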
STAT1 activator: STAT1 signaling activation; 200,000 tested, 2.6% active; activation (% of control), % at 5.5 µM; NIH 3T3 STAT1-luciferase reporter, IFN-gamma, luminescence; 100% = IFN-gamma alone, no compound;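 active = activation above the screen-wide mean activation plus 3 SD, cut at about 130% in these data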;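 also: raw ratio to IFN-gamma control signal so 100% means no change and 0% no light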
* = called active by the depositor; . = not tested or not shown.

SMILES	STAT3 act	NF-kB expr up	STAT1 inh	STAT3 inh	APP 5'UTR act	STAT1 activator
CCc1ccc(CNc2ccc3c(c2)ncn3C)cc1	111	2.4	-53	-5	102	148*
C(=C\c1nnc(-c2cccs2)o1)/c1ccccc1	94	5*	-48	13	117	143*
COC(=O)Cc1ccc(NC(=O)c2ccc(C(C)(C)C)cc2)cc1	30	0.54	44*	85*	-84	58
O=S(=O)(NC1=NCCC1)c1cccc(NC(=S)NCCc2ccccc2)c1	101	1.1	-7	-3	10	107
O=c1sc(Nc2ccccc2)nc2ccsc12	127	2.5	-38	-33	66	137*
Cc1cc(C(=O)COC(=O)c2cccnc2Cl)c(C)n1CC1CCCO1 (configuration not stated)	25	0.44	80*	88*	132	24
Nc1ncccc1OCc1ccc(Br)cc1	91	3.1	-47	19	67	141*
O=C(Nc1cccc(-c2cn3c(n2)SCC3)c1)c1ccc2ccccc2n1	111	1.1	-39	-12	87	135*
COc1ccc(C(=O)Nc2cccc(N(C)S(C)(=O)=O)c2)cc1OC	108	1.7	-18	-7	27	115
O=C(NC(=S)Nc1ccc2c(c1)C(=O)c1ccccc1C2=O)c1ccc(F)cc1	82	3.3*	-19	24	89	116
CCCCCCOc1ccc(NC(=O)CC2C(=O)N(CC)C(=S)N2Cc2ccco2)cc1 (configuration not stated)	104	0.9	18	-4	17	84
CC(=O)Nc1ccc(N2C(=O)CSC2c2cccc([N+](=O)[O-])c2)cc1 (configuration not stated)	102	0.98	-3	-3	4	103
Clc1ccc(OCc2cn3cccnc3n2)c2ncccc12	107	1.3	-26	-5	18	124
O=C(O)CN(c1ccccc1)S(=O)(=O)c1cc(C(F)(F)F)cc(C(F)(F)F)c1	101	0.99	-8	3	-6	107
CN(C(=O)/C=C/c1cnc2ccccc2c1)C1CCCCC1	70	3.9*	-6	38	275*	105
CN(C)C(=O)COC(=O)c1ccccc1Nc1ccc(SC(F)F)cc1	116	2.5	-34	-25	19	131*
Cc1ncc([N+](=O)[O-])n1Cc1ccc(Br)cc1	97	1.3	-6	11	14	106
CCOC(=O)N1CCN(C(=O)CSc2ccc(-c3ccc(OC)cc3)nn2)CC1	104	0.99	-3	6	2	101
O=Cc1c(OCc2ccccc2)ccc2ccccc12	102	1.9	-39	5	50	134*
O=C(NNc1nc2ccccc2s1)Nc1ccccc1	101	1.7	-42	-2	115	138*
O=C(Nc1ccc2oc(-c3ccccc3)nc2c1)c1cccnc1	88	1.1	-14	18	53	113
Cc1cc(C)nc(SCCn2c(N3CC(C)OC(C)C3)nc3c2c(=O)n(C)c(=O)n3C)n1 (configuration not stated)	103	.	1	2	1	98
CSc1ccc(/C=N/n2c(C)cc(C)cc2=O)cc1	90	2.4	-33	15	19	130*
CC(NC(=O)c1ccccc1NC(=O)CSc1nnnn1C)c1ccccc1 (configuration not stated)	102	0.93	-3	2	12	103
Cc1cc(=O)n2nc(-c3ccc(C(F)(F)F)cc3)sc2n1	94	1.4	-32	12	-2	129*
SMILES	STAT3 act	NF-kB expr up	STAT1 inh	STAT3 inh	APP 5'UTR act	STAT1 activator
CC(=O)c1cccc(NC(=S)NC(=O)c2cccc(Cl)c2)c1	103	2.1	-44	-5	60	140*
CN(C)C=NC(=O)c1cc(C(=O)c2ccc(C(C)(C)C)cc2)c[nH]1	99	1.3	-46	12	171*	141*
CC(=O)Nc1nc(C2COc3ccccc3O2)cs1 (configuration not stated)	89	5*	-50	22	168*	145*
Cc1ccc(C(=O)COC(=O)CCCC(=O)Nc2cc(C(F)(F)F)ccc2Cl)cc1C	104	1.1	-3	-6	-12	102
CC1=NN(c2ccc(F)cc2)C(=O)C1C(c1cccc(O)c1)c1c(C)[nH]n(-c2ccc(F)cc2)c1=O (configuration not stated)	153*	1.1	3	-56	-12	98
O=C(NCCCN1CCCCCC1)c1ccc2c(c1)NC(=O)C(N1CCOCC1)S2 (configuration not stated)	101	1	-1	7	8	101
O=C(c1ccco1)[C@@H]1[C@@H]2C(=O)N(c3ccc(F)cc3)C(=O)[C@@H]2C2c3ccccc3C=CN21 (some centres not stated)	134*	1.2	-4	-34	-7	104
Cc1cc(C)c(OCC(=O)NCC2CCCO2)c(C)c1 (configuration not stated)	110	1.2	-6	-8	4	105
CC(C)c1ccc(/C=C/C(=O)Nc2nncs2)cc1	85	7*	-47	18	134	145*
c1ccc(OCc2nc(-c3ccncc3)no2)cc1	97	1.2	-27	6	24	123
CN1CCN(C(=S)NCCc2ccccc2)CC1	109	1.4	-3	-5	21	103
CCn1cnc2cc(NCc3ccncc3)ccc21	99	0.96	-2	3	7	107
O=C(CSc1nnc2ccccn12)Nc1ccc2c(c1)OCCO2	104	1.8	-45	0	39	139*
C#CCN1C(=O)C(O)(c2c(C)[nH]c3ccccc23)c2ccccc21 (configuration not stated)	.	.	.	.	24	.
COc1c(OC(C)=O)ccc(/C=C/c2ccc3ccccc3n2)c1[N+](=O)[O-]	105	1.1	1	0	136*	99
Cc1ccccc1-c1nnc(SCc2ccccc2F)o1	101	6.4*	-53	2	142*	148*
Cc1ccc2c(c1)sc(=NC(=O)c1cccs1)n2C	32	2.2	81*	88*	220*	24
Cc1cccc(NC(=S)N2CCOCC2)c1C	100	1	7	2	-7	94
CSc1cccc(NC(=S)N(CCCN2CCC(C)CC2)Cc2cccs2)c1	100	0.85	-9	12	-1	108
O=c1c(C=NCc2cccnc2)c(C(F)(F)F)[nH]n1-c1nc2ccccc2s1	54	1.5	38*	56*	95	64
CC(CCc1ccccc1)NC(=O)COc1ccc(S(=O)(=O)N2CCOCC2)cc1[N+](=O)[O-] (configuration not stated)	110	0.8	3	-8	6	98
Cc1nc2sc3c(c2c(=O)n1N)CCC3	101	1.2	-3	6	2	102
